Test results as given in publication PMC6318120 (Cellular and molecular life sciences : CMLS, 2017).

Experiments:
[1] = test system: Cx43-hemichannels in primary bovine corneal endothelial cells (BCECs); settings: cited from earlier work
Cx43-hemichannels = settings: cited from earlier work; for effect on Cx43-hemichannel inhibition by high [Ca2+]i: 1 μM [Ca2+]i
Cx43 gap junctions = settings: cited from earlier work
[2] = test system: Cx43-hemichannels in HeLa cells overexpressing Cx43; test: Whole-cell patch clamp recording of unitary Cx43-hemichannel currents; type: cell-based, human; settings: peptide 100 μM via patch pipette
[3] = test system: native HeLa cells, which lack endogenous Cx43 expression; test: Whole-cell patch clamp recording in native HeLa cells; type: cell-based, human; settings: peptide 100 μM; voltage steps -30 to +60 mV; Supplementary Fig. 1
Procedure, shortened: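 Whole-cell patch clamp was done on untransfected HeLa cells. The CsCl/EGTA/TEA pipette solution (pH 7.2) was set to 1 µM free Ca2+ and delivered test peptide (100 µM). Steps ran from −30 to +60 mV for 30 s, acquired at 4 kHz and filtered at 1 kHz.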

Cx43^M242 hemichannels = test: ATP release from HeLa cells transiently expressing CT-truncated Cx43^M242; type: cell-based, human; settings: peptide 100 μM; Fig. 6b
Procedure, shortened: (§1)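 HeLa cells were transiently transfected with the truncated Cx43 construct; empty-vector-transfected cells gave background release. Cells were triggered with 2 µM A23187 while exposed to vehicle or TAT-linked test peptides (100 µM). Extracellular ATP was measured by luciferin–luciferase and normalised to baseline from separate cultures in standard HBSS-HEPES. At least four independent measurements.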

[4] = test system: Cx43^ΔGap19M242-based hemichannels; test: ATP release from HeLa cells transiently expressing Cx43^ΔGap19M242; type: cell-based, human; settings: peptide 100 μM; 2 μM A23187; n = 4; Fig. 7a
Procedure, shortened: as §1

In the case of `Cc1ccc2c(c1)C(=O)C1(O)CCN(c3ccccc3)C1=N2` (single isomer, unassigned; (-)) [(−)-blebbistatin], the “effect on thrombin-induced inhibition of Cx43-hemichannels in BCECs” value ([1]; thrombin-treated BCECs) is listed as “could be alleviated” and the “effect on Cx43-hemichannel inhibition by high [Ca2+]i” value (Cx43-hemichannels) is listed as “prevented the Cx43-hemichannel inhibition by high [Ca^2+]i”.
For “Gap19: nine amino acid sequence of L2, selective Cx43-hemichannel inhibitor (KQIEIKKFK; UniProt P17302 128-136, looked up, fragment)”, the “effect on Cx43 gap junctions” value (Cx43 gap junctions) is listed as “not affecting Cx43 gap junctions” and the “effect on opening of Cx43-hemichannels” value (Cx43-hemichannels) is listed as “inhibit the opening of Cx43-hemichannels”.
In the case of SPTAPLSPMSPPG [SH3], the “membrane charge transfer (Qm) summary at 1 μM [Ca2+]i” value ([2]; current traces integrated over time, Fig. 4j) was “remove hemichannel inhibition”, the “effect on hemichannel opening activity at 50 nM [Ca2+]i” value ([2]; voltage steps -30 to +60 mV, 30 s, Fig. 4b, c) was “did not affect” and the “effect on inhibition of Cx43-hemichannel currents by 1 μM [Ca2+]i” value ([2]; voltage steps -30 to +60 mV, 30 s, Fig. 4g-i) was “completely prevented the inhibition”. For the same compound, the “unitary current activity in native HeLa cells at 1 μM [Ca2+]i” value [3] was “did not elicit any changes”.
For “YGRKKRRORRRDGANVDMHLKQTFTKKFKYGTFFHGK [TAT-L2]”, the “effect on Cx43 gap junctions” value (Cx43 gap junctions) is given as “but not Cx43 gap junctions”, the “effect of TAT-L2 pre-treatment on the active area in BCECs” value ([1]; pre-treatment of BCECs) is given as “severely reduced” and the “effect on opening of Cx43-hemichannels” value (Cx43-hemichannels) is given as “inhibited the opening of Cx43-hemichannels”.
For YGRKKRRQRRRSRPRPDDLFI [TAT-CT9], the “restoration of the thrombin-reduced active area in BCECs” value ([1]; thrombin-treated BCECs) is listed as “could restore the thrombin-reduced active area”, the “restoration of ATP release of Cx43^M242 hemichannels in response to 2 μM A23187” value (Cx43^M242 hemichannels) is listed as “can restore the activity” and the “effect on Cx43-hemichannel inhibition by high [Ca2+]i” value (Cx43-hemichannels) is listed as “prevented the Cx43-hemichannel inhibition by high [Ca^2+]i”. The “restoration of the activity of Cx43^M239-based hemichannels” value (Cx43-hemichannels; cell-permeant synthetic peptide) was “can be restored”.
In the case of YGRKKRRQRRRSSPTAPLSPMSPPG [TAT-SH3], the “restoration of ATP release of Cx43^M242 hemichannels in response to 2 μM A23187” value (Cx43^M242 hemichannels) was “restored the ATP release properties” and the “restoration of ATP release through Cx43^ΔGap19M242-based hemichannels” value [4] was “could not be restored”.
In the case of thrombin, the “effect of thrombin pre-treatment on the active area in BCECs” value ([1]; pre-treatment of BCECs) is given as “strongly reduced”.
